Non-standard residues stand in square brackets, D forms with d. Residues, ends and D or L forms follow the SMILES beside them. *: point of attachment. Pro(cis-4-OPh) = O=C(O)[C@@H]1C[C@H](Oc2ccccc2)CN1; Bip = N[C@@H](Cc1ccc(-c2ccccc2)cc1)C(=O)O; X2 = CCCCCCCCCCCCCCCCCCS(=O)(=O)CCN*; Tle = CC(C)(C)[C@H](N)C(=O)O; X1 = CCCCCCCCCCCCCCCCCCSCCN*; NMeA = CN[C@@H](C)C(=O)O
What was measured:
BT-474 = test: Antiproliferative activity against human BT-474 cells assessed as growth inhibition after 48 hrs by PrestoBlue dye based fluorescence assay; assay type: functional, cell-based; conditions: BT-474, 48 h
MDA-MB-361 [1] = test: Antiproliferative activity against human MDA-MB-361 cells assessed as growth inhibition after 48 hrs by PrestoBlue dye based fluorescence assay; assay type: functional, cell-based; conditions: MDA-MB-361, 48 h
KOPN-8 [2] = test: Antiproliferative activity against human KOPN-8 cells assessed as growth inhibition after 48 hrs by PrestoBlue dye based fluorescence assay; assay type: functional, cell-based; conditions: KOPN-8, 48 h
HL-60 = test: Antiproliferative activity against human HL60 cells assessed as growth inhibition after 48 hrs by PrestoBlue dye based fluorescence assay; assay type: functional, cell-based; conditions: HL-60, 48 h
THP-1 = test: Antiproliferative activity against human THP1 cells assessed as growth inhibition after 48 hrs by PrestoBlue dye based fluorescence assay; assay type: functional, cell-based; conditions: THP-1, 48 h
[3] = Antiproliferative activity against human M233 cells assessed as growth inhibition after 48 hrs by PrestoBlue dye based fluorescence assay; assay type: functional, cell-based; conditions: M233, 48 h
[4] = Antiproliferative activity against human M263 cells assessed as growth inhibition after 48 hrs by PrestoBlue dye based fluorescence assay; assay type: functional, cell-based; conditions: M263, 48 h
PC-3 = test: Antiproliferative activity against human PC-3 cells assessed as growth inhibition after 48 hrs by PrestoBlue dye based fluorescence assay; assay type: functional, cell-based; conditions: PC-3, 48 h
T84 = test: Antiproliferative activity against human T84 cells assessed as growth inhibition after 48 hrs by PrestoBlue dye based fluorescence assay; assay type: functional, cell-based; conditions: T84, 48 h
[5] = Antiproliferative activity against human UM-SCC-5 cells assessed as growth inhibition after 48 hrs by PrestoBlue dye based fluorescence assay; assay type: functional, cell-based; conditions: UM-SCC-5, 48 h
[6] = Antiproliferative activity against human UM-SCC-12 cells assessed as growth inhibition after 48 hrs by PrestoBlue dye based fluorescence assay; assay type: functional, cell-based; conditions: UM-SCC-12, 48 h
[7] = Antiproliferative activity against human UM-SCC-178 cells assessed as growth inhibition after 48 hrs by PrestoBlue dye based fluorescence assay; assay type: functional, cell-based; conditions: UM-SCC-178, 48 h
KOPN-8 [8] = test: Induction of apoptosis in human KOPN8 cells assessed as viable cells at 10 uM after 24 hrs by AnnexinV/PI-staining based flow cytometry; assay type: functional; conditions: read-out: Activity
Outline: (§1)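 KOPN-8 cells treated with 1 or 10 μM compound, alone or as an equimolar two-compound mixture. Cultured for a time course, then stained with annexin V and propidium iodide. Read by flow cytometry; populations gated by annexin V/PI staining, including annexin V+/PI+ double positives.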

KOPN-8 [9] = test: Induction of apoptosis in human KOPN8 cells assessed as early apoptotic cells at 10 uM after 24 hrs by AnnexinV/PI-staining based flow cytometry; assay type: functional; outline: as §1
KOPN-8 [10] = test: Induction of apoptosis in human KOPN8 cells assessed as late apoptotic cells at 10 uM after 24 hrs by AnnexinV/PI-staining based flow cytometry; assay type: functional; outline: as §1
KOPN-8 [11] = test: Induction of apoptosis in human KOPN8 cells assessed as necrotic cells at 10 uM after 24 hrs by AnnexinV/PI-staining based flow cytometry; assay type: functional; outline: as §1
KOPN-8 [12] = test: Induction of apoptosis in human KOPN8 cells assessed as viable cells at 10 uM after 48 hrs by AnnexinV/PI-staining based flow cytometry; assay type: functional; conditions: read-out: Activity; outline: as §1
KOPN-8 [13] = test: Induction of apoptosis in human KOPN8 cells assessed as early apoptotic cells at 10 uM after 48 hrs by AnnexinV/PI-staining based flow cytometry; assay type: functional; outline: as §1
KOPN-8 [14] = test: Induction of apoptosis in human KOPN8 cells assessed as late apoptotic cells at 10 uM after 48 hrs by AnnexinV/PI-staining based flow cytometry; assay type: functional; outline: as §1
KOPN-8 [15] = test: Induction of apoptosis in human KOPN8 cells assessed as necrotic cells at 10 uM after 48 hrs by AnnexinV/PI-staining based flow cytometry; assay type: functional; outline: as §1
KOPN-8 [16] = test: Induction of apoptosis in human KOPN8 cells assessed as viable cells at 10 uM after 72 hrs by AnnexinV/PI-staining based flow cytometry; assay type: functional; conditions: read-out: Activity; outline: as §1
KOPN-8 [17] = test: Induction of apoptosis in human KOPN8 cells assessed as early apoptotic cells at 10 uM after 72 hrs by AnnexinV/PI-staining based flow cytometry; assay type: functional; outline: as §1
KOPN-8 [18] = test: Induction of apoptosis in human KOPN8 cells assessed as late apoptotic cells at 10 uM after 72 hrs by AnnexinV/PI-staining based flow cytometry; assay type: functional; outline: as §1
KOPN-8 [19] = test: Induction of apoptosis in human KOPN8 cells assessed as necrotic cells at 10 uM after 72 hrs by AnnexinV/PI-staining based flow cytometry; assay type: functional; outline: as §1
KOPN-8 [20] = test: Induction of apoptosis in human KOPN8 cells assessed as viable cells at 10 uM after 168 hrs by AnnexinV/PI-staining based flow cytometry; assay type: functional; conditions: read-out: Activity; outline: as §1
KOPN-8 [21] = test: Induction of apoptosis in human KOPN8 cells assessed as early apoptotic cells at 10 uM after 168 hrs by AnnexinV/PI-staining based flow cytometry; assay type: functional; outline: as §1
KOPN-8 [22] = test: Induction of apoptosis in human KOPN8 cells assessed as late apoptotic cells at 10 uM after 168 hrs by AnnexinV/PI-staining based flow cytometry; assay type: functional; outline: as §1
KOPN-8 [23] = test: Induction of apoptosis in human KOPN8 cells assessed as necrotic cells at 10 uM after 168 hrs by AnnexinV/PI-staining based flow cytometry; assay type: functional; outline: as §1
KOPN-8 [24] = test: Induction of apoptosis in human KOPN8 cells assessed as increase in caspase 9 activity at 0.1 to 50 uM after 24 hrs by Caspase-glo reagent based microplate reader analysis relative to control; assay type: functional; conditions: dose microM 0.1-50
[25] = Tmax in C57BL/6 mouse at 10 mg/kg, sc by LC-MS analysis; assay type: ADME, organism-based; conditions: in vivo
Outline: (§2)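 Mice individually weighed, then given a single SC dose of 10 mg/kg. Blood taken by retro-orbital bleeding at set time points. Plasma levels measured by triple-quadrupole LC/MS; plasma half-life derived from these levels.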

[26] = Cmax in C57BL/6 mouse at 10 mg/kg, sc by LC-MS analysis; assay type: ADME, organism-based; design: route subcutaneous, dose 10 mg/kg; conditions: in vivo; outline: as §2
[27] = Drug level in C57BL/6 mouse plasma at 10 mg/kg, sc after 30 mins by LC-MS analysis; assay type: ADME, organism-based; conditions: in vivo, 0.5 h; outline: as §2
MDA-MB-361 [28] = test: Antitumor activity against sc dosed human MDA-MB-361 cells xenografted in BALB mouse administered up to 12 days by caliper analysis; assay type: functional, organism-based; conditions: dose mg/kg 10-20, time 12.0 day
Outline: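 Tumor-bearing mice, subcutaneous engraftment model; compound given SC at 10 or 20 mg/kg in 2% Cremophor EL, 2×5 injections (10 doses total). Read-out is tumor growth delay in days, taken at a tumor volume of 500 mm3.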

MCF7 = test: Antiproliferative activity against human MCF7 cells assessed as growth inhibition after 48 hrs by PrestoBlue dye based fluorescence assay; assay type: functional, cell-based; conditions: MCF7, 48 h
HepG2 = test: Antiproliferative activity against human HepG2 cells assessed as growth inhibition after 48 hrs by PrestoBlue dye based fluorescence assay; assay type: functional, cell-based; conditions: HepG2, 48 h
Hep 3B2 = test: Antiproliferative activity against human Hep3B cells assessed as growth inhibition after 48 hrs by PrestoBlue dye based fluorescence assay; assay type: functional, cell-based
[29] = Antiproliferative activity against human CEMTL cells assessed as growth inhibition after 48 hrs by PrestoBlue dye based fluorescence assay; assay type: functional, cell-based; conditions: CEM-TL
SK-MEL-28 = test: Antiproliferative activity against human SK-MEL-28 cells assessed as growth inhibition after 48 hrs by PrestoBlue dye based fluorescence assay; assay type: functional, cell-based; conditions: SK-MEL-28, 48 h
PANC-1 = test: Antiproliferative activity against human PANC-1 cells assessed as growth inhibition after 48 hrs by PrestoBlue dye based fluorescence assay; assay type: functional, cell-based; conditions: PANC-1, 48 h
LNCaP = test: Antiproliferative activity against human LNCAP cells assessed as growth inhibition after 48 hrs by PrestoBlue dye based fluorescence assay; assay type: functional, cell-based
HCT-116 = test: Antiproliferative activity against human HCT116 cells assessed as growth inhibition after 48 hrs by PrestoBlue dye based fluorescence assay; assay type: functional, cell-based; conditions: HCT-116, 48 h
SW480 = test: Antiproliferative activity against human SW480 cells assessed as growth inhibition after 48 hrs by PrestoBlue dye based fluorescence assay; assay type: functional, cell-based; conditions: SW480, 48 h
FaDu = test: Antiproliferative activity against human FADU cells assessed as growth inhibition after 48 hrs by PrestoBlue dye based fluorescence assay; assay type: functional, cell-based
[30] = Antiproliferative activity against human UM-SCC-6 cells assessed as growth inhibition after 48 hrs by PrestoBlue dye based fluorescence assay; assay type: functional, cell-based; conditions: UM-SCC-6, 48 h

CCCCCCCCCCCCCCCCCCSCCNC(=O)[C@H](Cc1ccc(-c2ccccc2)cc1)NC(=O)[C@@H]1C[C@H](Oc2ccccc2)CN1C(=O)[C@@H](NC(=O)[C@H](C)NC)C(C)(C)C (H-[NMeA][Tle][Pro(cis-4-OPh)][Bip]-X1)
EC50 (BT-474): 320 nM
EC50 (MDA-MB-361 [1]): 1700 nM
EC50 (KOPN-8 [2]): 1000 nM
EC50 (HL-60): 2000 nM
EC50 (THP-1): 8700 nM
EC50 [3]: 9500 nM
EC50 [4]: 2900 nM
EC50 (PC-3): 2200 nM
EC50 (T84): 2000 nM
EC50 [5]: 960 nM
EC50 [6]: 1100 nM
EC50 [7]: 2700 nM
viability at 10 µM (KOPN-8 [8]): 71%
Activity (KOPN-8 [9]): 1.67%
Activity (KOPN-8 [10]): 20.3%
Activity (KOPN-8 [11]): 7.06%
viability at 10 µM (KOPN-8 [12]): 79.3%
Activity (KOPN-8 [13]): 0.94%
Activity (KOPN-8 [14]): 17.8%
Activity (KOPN-8 [15]): 1.97%
viability at 10 µM (KOPN-8 [16]): 74.9%
Activity (KOPN-8 [17]): 1.27%
Activity (KOPN-8 [18]): 22.4%
Activity (KOPN-8 [19]): 1.41%
viability at 10 µM (KOPN-8 [20]): 87.6%
Activity (KOPN-8 [21]): 1.81%
Activity (KOPN-8 [22]): 9.97%
Activity (KOPN-8 [23]): 0.63%
fold change (FC) (KOPN-8 [24]): 1.5
Tmax [25]: 16 h
Cmax [26]: 15.1265 µM
Cp [27]: 7.5633 µM
Activity (MDA-MB-361 [28]): Dose-dependent effect

CCCCCCCCCCCCCCCc1cccc(O[C@H]2C[C@@H](C(=O)NC(c3ccccc3)c3ccccc3)N(C(=O)[C@@H](NC(=O)[C@H](C)NC)C(C)(C)C)C2)c1
Tmax [25]: 15.5 h
Cmax [26]: 3.9708 µM
Cp [27]: 1.9854 µM

CCCCCCCCCCCCCCCCCCS(=O)(=O)CCNC(=O)[C@H](Cc1ccc(-c2ccccc2)cc1)NC(=O)[C@@H]1C[C@H](Oc2ccccc2)CN1C(=O)[C@@H](NC(=O)[C@H](C)NC)C(C)(C)C (H-[NMeA][Tle][Pro(cis-4-OPh)][Bip]-X2)
EC50 (MCF7): 48200 nM
EC50 (HepG2): 2100 nM
EC50 (Hep 3B2): 240 nM
EC50 [29]: 14200 nM
EC50 (SK-MEL-28): 11300 nM
EC50 (PANC-1): 4700 nM
EC50 (LNCaP): 10500 nM
EC50 (PC-3): 2300 nM
EC50 (HCT-116): 1500 nM
EC50 (SW480): 25700 nM
EC50 (FaDu): 640 nM
EC50 [30]: 4800 nM
EC50 [6]: 1100 nM

Source: ChEMBL document CHEMBL4699443, “Position of lipidation influences anticancer activity of Smac analogs” (Bioorg Med Chem Lett, 2019)
